Laboratory results from ChEMBL document CHEMBL2086326, “Biological activity evaluation and structure-activity relationships analysis of ferulic acid and caffeic acid derivatives for anticancer” (Bioorg Med Chem Lett, 2012).

How the values were obtained:
Assay type in all cases: functional, cell-based
[1] = Cytotoxicity against human SKBR cells after 72 hrs by alamar blue assay
Outline: (§1)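 Cells seeded at 800–1000 per well (20–25 cells/µL) and left overnight to attach. Compounds were diluted serially from 10 mM DMSO stocks and tested at 8 final concentrations, 50 to 0.39 µM, in triplicate for 72 h. Vehicle control was 0.5% DMSO. Alamar blue was added to 10% final and fluorescence read after 4 h (ex 530, em 560 nm). Viability was expressed as percent of vehicle, and IC50 taken as 50% kill versus control.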

[2] = Cytotoxicity against human M4E cells after 72 hrs by alamar blue assay; outline: as §1
[3] = tested on: HeLa; assay: Cytotoxicity against human HeLa cells after 72 hrs by alamar blue assay; outline: as §1
[4] = tested on: A549; assay: Cytotoxicity against human A549 cells after 72 hrs by alamar blue assay; settings: A549, 72 h; outline: as §1
[5] = tested on: NCI-H1299; assay: Cytotoxicity against human NCI-H1299 cells after 72 hrs by alamar blue assay; settings: NCI-H1299, 72 h; outline: as §1
[6] = tested on: NCI-H157; assay: Cytotoxicity against human NCI-H157 cells after 72 hrs by alamar blue assay; settings: NCI-H157, 72 h; outline: as §1
[7] = tested on: NCI-H1792; assay: Cytotoxicity against human NCI-H1792 cells after 72 hrs by alamar blue assay; settings: NCI-H1792, 72 h; outline: as §1
[8] = tested on: NCI-H460; assay: Cytotoxicity against human H460 cells after 72 hrs by alamar blue assay; settings: NCI-H460, 72 h; outline: as §1
[9] = tested on: LOX IMVI; assay: Cytotoxicity against human LOXIMVI cells after 72 hrs by alamar blue assay; outline: as §1
[10] = tested on: HOP-62; assay: Cytotoxicity against human HOP62 cells after 72 hrs by alamar blue assay; settings: HOP-62, 72 h; outline: as §1
[11] = Cytotoxicity against human H266 cells after 72 hrs by alamar blue assay; settings: H266, 72 h; outline: as §1
[12] = tested on: Calu-1; assay: Cytotoxicity against human Calu1 cells after 72 hrs by alamar blue assay; settings: Calu-1, 72 h; outline: as §1
[13] = Cytotoxicity against human 292G cells after 72 hrs by alamar blue assay; outline: as §1
[14] = tested on: M14; assay: Cytotoxicity against human M14 cells after 72 hrs by alamar blue assay; settings: M14, 72 h; outline: as §1

Compound	IC50 [1] [µM]	IC50 [2] [µM]	IC50 [3] [µM]	IC50 [4] [µM]	IC50 [5] [µM]	IC50 [6] [µM]	IC50 [7] [µM]	IC50 [8] [µM]	IC50 [9] [µM]	IC50 [10] [µM]	IC50 [11] [µM]	IC50 [12] [µM]	IC50 [13] [µM]	IC50 [14] [µM]
CCOC(=O)/C=C/c1ccc(O)c(OC)c1 [ETHYL FERULATE]	24.9	33.4	2.13	12.5	36.8	32.3	25.6	29.1	> 50	26.8	28.1	> 50	32	> 50
COc1cc(/C=C/C(=O)OCc2c(-c3ccccc3)no[n+]2[O-])ccc1O	4.98	3.37	7.82	2.06	12.9	4.53	11.1	7.03	13.8	8.66	13.4	22.9	16.5	14
COc1cc(/C=C/C(=O)Oc2cccc(OCc3c(-c4ccccc4)no[n+]3[O-])c2)ccc1O	14.2	44.6	> 50	0.72	> 50	24.7	> 50	11.6	49.4	> 50	> 50	> 50	> 50	> 50
COc1cc(/C=C/C(=O)Oc2ccc(OCc3c(-c4ccccc4)no[n+]3[O-])cc2)ccc1O	11	> 50	12.1	3.39	28.5	43.1	8.15	15.8	> 50	30.4	> 50	28.8	31	> 50
CCCOC(=O)/C=C/c1ccc(O)c(OC)c1	24.5	18.5	5.62	15.6	40.3	15.2	34.1	25.2	15.2	22.4	20.4	48.9	35.9	28.1
COC(=O)/C=C/c1ccc(O)c(O)c1 [METHYLCAFFEATE]	5.15	8.89	3.77	7.54	3.53	6.25	6.09	14.8	21.8	3.86	> 50	5.5	3.11	8.86
COc1cc(/C=C/C(=O)OCCCCCCO[N+](=O)[O-])ccc1O	15.2	> 50	16.3	37.4	> 50	32.1	48.7	> 50	> 50	> 50	> 50	> 50	> 50	> 50
COc1cc(/C=C/C(=O)OCCCCCO[N+](=O)[O-])ccc1O	8.06	21.8	13.4	6.39	20.8	13.4	13	12.3	> 50	12.5	21.2	26.3	24.9	24.5
O=C(/C=C/c1ccc(O)c(O)c1)OCc1c(-c2ccccc2)no[n+]1[O-]	0.7	12.9	1.23	2.71	> 50	> 50	3.78	2.54	13.3	6.12	14.2	7.68	9.17	12.5
O=C(/C=C/c1ccc(OCCCCCCO[N+](=O)[O-])c(O)c1)OCCCCCCO[N+](=O)[O-]	39.7	> 50	1.35	> 50	> 50	> 50	> 50	> 50	> 50	> 50	> 50	> 50	> 50	> 50
CCCOC(=O)/C=C/c1ccc(O)c(O)c1	3.87	12.4	1.51	4.39	5.85	7.16	22.1	7.01	7.5	7.81	34.4	17.7	7.58	13.5
CC(C)CCOC(=O)/C=C/c1ccc(O)c(O)c1	13.1	29.1	9.39	8.76	17.9	8.25	31.9	16.5	8.03	15.7	33.8	20.2	27.6	30.6
COc1cc(/C=C/C(=O)OCCCCCO[N+](=O)[O-])ccc1OCCCCCO[N+](=O)[O-]	> 50	> 50	> 50	> 50	> 50	> 50	> 50	> 50	> 50	> 50	> 50	> 50	> 50	> 50
O=C(/C=C/c1ccc(OCCCCO[N+](=O)[O-])c(O)c1)OCCCCO[N+](=O)[O-]	3.23	> 50	3.93	0.41	> 50	> 50	> 50	> 50	> 50	> 50	> 50	> 50	> 50	> 50
COc1cc(/C=C/C(=O)OCc2ccc(OCc3c(-c4ccccc4)no[n+]3[O-])cc2)ccc1O	11.7	> 50	> 50	17.2	> 50	> 50	> 50	44.2	> 50	> 50	> 50	> 50	> 50	> 50
